pIC50: −log10 of the molar value.
Assays:
PC-3 = experiment: Cytotoxicity against human PC3 cells assessed as growth inhibition after 24 hrs by CCK8 assay; format: functional, cell-based; details: PC-3, 24 h
In short: (§1)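 Cells (PC-3, LNCaP, DU145, normal prostate […] WPMY-1) exposed 24 h to escalating concentrations; viability by CCK-8 read-out as percent of control; IC50 derived.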

LNCaP = experiment: Cytotoxicity against human LNCAP cells assessed as growth inhibition after 24 hrs by CCK8 assay; format: functional, cell-based; in short: as §1
DU-145 [1] = experiment: Cytotoxicity against human DU145 cells assessed as growth inhibition after 24 hrs by CCK8 assay; format: functional, cell-based; details: DU-145, 24 h; in short: as §1
[2] = Cytotoxicity against human WPMY-1 cells assessed as growth inhibition after 24 hrs by CCK8 assay; format: cell-based; details: WPMY-1, 24 h; in short: as §1
DU-145 [3] = experiment: Potency index, ratio of naftopidil IC50 to compound IC50 for human DU145 cells; format: functional
DU-145 [4] = experiment: Cell cycle arrest in human DU145 cells assessed as accumulation at G0/G1 phase at 6 uM after 24 hrs by propidium iodide staining based flow cytometry (reference value: 55.49%); format: functional
DU-145 [5] = experiment: Cell cycle arrest in human DU145 cells assessed as accumulation at S phase at 6 uM after 24 hrs by propidium iodide staining based flow cytometry (reference value: 20.64%); format: functional
DU-145 [6] = experiment: Cell cycle arrest in human DU145 cells assessed as accumulation at G2/M phase at 6 uM after 24 hrs by propidium iodide staining based flow cytometry (reference value: 24.42%); format: functional
DU-145 [7] = experiment: Induction of apoptosis in human DU145 cells assessed as live cells at 6 uM after 24 hrs by Annexin V/propidium iodide staining based flow cytometry (reference value: 99.38%); format: functional
DU-145 [8] = experiment: Induction of apoptosis in human DU145 cells assessed as early apoptotic cells at 6 uM after 24 hrs by Annexin V/propidium iodide staining based flow cytometry (reference value: […]); format: functional
DU-145 [9] = experiment: Induction of apoptosis in human DU145 cells assessed as late apoptotic cells at 6 uM after 24 hrs by Annexin V/propidium iodide staining based flow cytometry (reference value: 0.17%); format: functional
DU-145 [10] = experiment: Induction of apoptosis in human DU145 cells assessed as necrotic cells at 6 uM after 24 hrs by Annexin V/propidium iodide staining based flow cytometry (reference value: 0.33%); format: functional
[11] = target: T1, Alpha-1A adrenergic receptor (Homo sapiens, UniProt P35348); experiment: Antagonist activity at alpha 1A adrenergic receptor (unknown origin) by luciferase reporter gene assay; format: functional
T1 sequence (P35348 whole entry): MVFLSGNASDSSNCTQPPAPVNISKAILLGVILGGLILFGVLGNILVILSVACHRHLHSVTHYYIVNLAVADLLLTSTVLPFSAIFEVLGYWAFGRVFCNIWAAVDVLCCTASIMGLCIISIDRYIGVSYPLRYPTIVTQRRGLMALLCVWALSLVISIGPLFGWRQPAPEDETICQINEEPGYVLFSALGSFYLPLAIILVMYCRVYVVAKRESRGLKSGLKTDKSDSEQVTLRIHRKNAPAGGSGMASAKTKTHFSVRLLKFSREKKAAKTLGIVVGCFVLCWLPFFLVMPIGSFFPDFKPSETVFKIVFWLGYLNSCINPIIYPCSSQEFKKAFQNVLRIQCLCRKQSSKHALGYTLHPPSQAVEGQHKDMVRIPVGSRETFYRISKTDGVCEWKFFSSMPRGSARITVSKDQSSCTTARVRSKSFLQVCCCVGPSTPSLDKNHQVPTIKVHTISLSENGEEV
In short: (§2)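 Dual-luciferase reporter assay measuring antagonism at α1A, α1B and α1D adrenoceptor subtypes. IC50 values are means of three experiments.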

[12] = target: T2, Alpha-1B adrenergic receptor (Homo sapiens, UniProt P35368); experiment: Antagonist activity at alpha 1B adrenergic receptor (unknown origin) by luciferase reporter gene assay; format: functional; in short: as §2
T2 sequence (P35368 whole entry): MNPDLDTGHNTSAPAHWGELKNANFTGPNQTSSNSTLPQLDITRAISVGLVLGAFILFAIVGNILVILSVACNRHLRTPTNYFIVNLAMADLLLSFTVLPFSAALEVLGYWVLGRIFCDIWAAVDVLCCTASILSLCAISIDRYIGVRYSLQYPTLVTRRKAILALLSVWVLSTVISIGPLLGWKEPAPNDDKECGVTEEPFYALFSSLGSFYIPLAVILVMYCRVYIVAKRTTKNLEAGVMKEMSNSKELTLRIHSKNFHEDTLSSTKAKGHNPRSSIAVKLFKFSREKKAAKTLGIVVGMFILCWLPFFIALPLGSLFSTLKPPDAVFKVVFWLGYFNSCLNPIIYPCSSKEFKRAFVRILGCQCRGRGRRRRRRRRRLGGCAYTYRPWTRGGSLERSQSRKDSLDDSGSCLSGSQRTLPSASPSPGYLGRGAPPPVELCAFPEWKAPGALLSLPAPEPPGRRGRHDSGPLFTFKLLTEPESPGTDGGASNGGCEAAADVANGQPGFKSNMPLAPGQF

[13] = target: T3, Alpha-1D adrenergic receptor (Homo sapiens, UniProt P25100); experiment: Antagonist activity at alpha 1D adrenergic receptor (unknown origin) by luciferase reporter gene assay; format: functional; in short: as §2
T3 sequence (P25100 whole entry): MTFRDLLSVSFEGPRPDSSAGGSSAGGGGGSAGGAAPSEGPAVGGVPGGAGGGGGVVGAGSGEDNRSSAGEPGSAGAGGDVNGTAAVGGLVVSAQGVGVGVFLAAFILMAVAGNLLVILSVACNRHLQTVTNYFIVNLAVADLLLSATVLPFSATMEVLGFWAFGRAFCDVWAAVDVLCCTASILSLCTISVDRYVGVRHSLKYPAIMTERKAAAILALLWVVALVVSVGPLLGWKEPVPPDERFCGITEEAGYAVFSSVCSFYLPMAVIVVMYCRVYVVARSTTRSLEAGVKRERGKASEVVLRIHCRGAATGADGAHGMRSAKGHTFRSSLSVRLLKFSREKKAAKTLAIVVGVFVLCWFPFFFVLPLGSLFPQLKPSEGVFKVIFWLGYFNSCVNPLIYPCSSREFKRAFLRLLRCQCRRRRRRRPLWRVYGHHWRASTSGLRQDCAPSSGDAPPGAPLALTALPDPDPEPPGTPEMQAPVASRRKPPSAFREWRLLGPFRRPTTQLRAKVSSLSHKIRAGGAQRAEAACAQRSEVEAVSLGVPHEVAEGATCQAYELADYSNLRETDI

Compound | pIC50 (PC-3) | pIC50 (LNCaP) | pIC50 (DU-145 [1]) | pIC50 [2] | further results
Cl.Cl.Fc1ccc(N2CCN(CCc3ccc(COc4ccc5c(c4)CCCC5)cc3)CC2)cc1 | 4.24 | 4.32 | 6.05 | < 4.30 | Ratio IC50 (DU-145 [3]): 38; Activity (DU-145 [4]): 70.5%; Activity (DU-145 [5]): 20.42%; Activity (DU-145 [6]): 12.72%; Activity (DU-145 [7]): 99.5%; Activity (DU-145 [8]): 0.05%; Activity (DU-145 [9]): 0.1%; Activity (DU-145 [10]): 0.28%; pIC50 [11]: 5.97; pIC50 [12]: 5.95; pIC50 [13]: 6.99
FC(F)(F)c1ccccc1N1CCN(CCc2ccc(COc3ccc4c(c3)CCCC4)cc2)CC1 | < 4.30 | 5.22 | < 4.30 | < 4.30 | –
c1ccc(N2CCN(CCc3ccc(COc4ccc5c(c4)CCCC5)cc3)CC2)nc1 | 4.53 | 5.53 | 4.95 | 4.31 | –
CC(C)(C)NC(=O)[C@H]1CC[C@H]2[C@@H]3CC[C@H]4NC(=O)C=C[C@]4(C)[C@H]3CC[C@]12C [FINASTERIDE] | 4.75 | 4.84 | 4.87 | – | –
c1ccc(N2CCN(CCc3ccc(COc4ccc5c(c4)CCCC5)cc3)CC2)cc1 | < 4.30 | 5.19 | < 4.30 | < 4.30 | –
Cc1ccc(N2CCN(CCc3ccc(COc4ccc5c(c4)CCCC5)cc3)CC2)cc1 | < 4.30 | < 4.30 | 4.60 | < 4.30 | –
Cl.c1ccc(C2CCN(CCc3ccc(COc4ccc5c(c4)CCCC5)cc3)CC2)cc1 | 4.98 | 5.40 | 6.02 | < 4.30 | Ratio IC50 (DU-145 [3]): 36; pIC50 [11]: 6.25; pIC50 [12]: 6.17; pIC50 [13]: 6.34
CCOc1ccccc1N1CCN(CCc2ccc(COc3ccc4c(c3)CCCC4)cc2)CC1 | < 4.30 | 4.55 | < 4.30 | < 4.30 | –
COc1ccc(Cl)cc1N1CCN(CCc2ccc(COc3ccc4c(c3)CCCC4)cc2)CC1 | < 4.30 | < 4.30 | 4.60 | 4.33 | –
Clc1cccc(N2CCN(CCc3ccc(COc4ccc5c(c4)CCCC5)cc3)CC2)c1Cl | < 4.30 | 5.51 | 4.64 | < 4.30 | –
Cc1cccc(N2CCN(CCc3ccc(COc4ccc5c(c4)CCCC5)cc3)CC2)c1.Cl.Cl | 4.25 | < 4.30 | 6.08 | < 4.30 | Ratio IC50 (DU-145 [3]): 41; pIC50 [11]: 6.30; pIC50 [12]: 6.23; pIC50 [13]: 6.08
COc1ccccc1N1CCN(CC(O)COc2cccc3ccccc23)CC1 (stereo not drawn) [NAFTOPIDIL] | 4.38 | – | – | < 4.30 | –
OC1(c2ccccc2)CCN(CCc2ccc(COc3ccc4c(c3)CCCC4)cc2)CC1 | < 4.30 | 5.52 | 5.47 | 4.50 | –

From ChEMBL document CHEMBL4219197, “Synthesis, biological evaluation and SAR of naftopidil-based arylpiperazine derivatives” (Bioorg Med Chem Lett, 2018)
